Assay results reported in ChEMBL document CHEMBL5214901 (J Med Chem, 2021).
Calls of active or inactive are those of the source. The calls are words filed in the database; no cut-off is given here.

Columns and labels:
Human alphaherpesvirus 1 [1] = test: Antiviral activity against HSV-1 R8102 infected in HEK293T cells assessed as inhibition of viral replication using ONPG as substrate incubated for 1 hrs followed by viral infection measured after 90 mins by microplate reader analysis; type: functional, organism-based; conditions: dose <= 1000.0 µM, DDE = dose-dependent effect
Method in brief: (§1)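 Peptides were dissolved at 10 mM (stock) in serum-free DMEM and neutralized with Tris-HCl. 293T cells (low endogenous αvβ6/αvβ8) were pretreated with increasing peptide concentrations for 1 h at 37 °C. Cells were then infected with lacZ-reporter R8102 at MOI 5 PFU/cell for 90 min at 37 °C with peptide. After rinsing, cells were incubated 8 h without peptide. Infection was read as β-galactosidase activity with ONPG; triplicate, SD.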

Human alphaherpesvirus 1 [2] = test: Antiviral activity against HSV-1 R8102 infected in HEK293T cells assessed as inhibition of viral replication at 500 to 1000 uM using ONPG as substrate incubated for 1 hrs followed by viral infection measured after 90 mins by microplate reader analysis relative to control; type: functional; parameters: scale not given: the % may be the effect or the level left; conditions: dose 500-1000 µM; method in brief: as §1
Human alphaherpesvirus 1 [3] = test: Antiviral activity against HSV-1 K26GFP infected in J cells expressing nectin1 plus alphavbeta6/alphavbeta8 integrin at 700 uM incubated for 48 hrs followed by viral infection measured after 16 hrs by fluorescent microscopy; type: functional, organism-based; conditions: time 64.0 hrs
Method in brief: (§2)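 J cells were transfected with nectin1 (75 ng DNA/24 well) plus αv+β6, αv+β8, or both integrin plasmids (300 ng each). Total DNA was made up to 675 ng with Erb-2 plasmid. At 48 h, cells got 700 μM peptide for 1 h at 37 °C, then K26GFP at 1 PFU/cell for 90 min with peptide. Acid wash (pH 3), then 16 h without peptide. EGFP was read by fluorescence microscopy and flow cytometry MFI (≥10 000 events); triplicates ± SD.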

Human alphaherpesvirus 1 [4] = test: Antiviral activity against HSV-1 K26GFP infected in J cells expressing nectin1 plus alphavbeta6 integrin at 700 uM incubated for 48 hrs followed by viral infection measured after 16 hrs by fluorescent microscopy; type: functional, organism-based; conditions: time 64.0 hrs; method in brief: as §2
Human alphaherpesvirus 1 [5] = test: Antiviral activity against HSV-1 K26GFP infected in J cells expressing nectin1 plus alphavbeta8 integrin at 700 uM incubated for 48 hrs followed by viral infection measured after 16 hrs by fluorescent microscopy; type: functional, organism-based; conditions: time 64.0 hrs; method in brief: as §2
Human alphaherpesvirus 1 [6] = test: Antiviral activity against HSV-1 K26GFP infected in J cells expressing nectin1 plus alphavbeta6/alphavbeta8 integrin assessed as alphavbeta6/alphavbeta8 receptor internalization at 700 uM incubated for 1 hrs followed by viral infection by flow cytometry assay; type: functional, organism-based
Method in brief: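 Transfected J cells expressed nectin1 plus both αvβ6 and αvβ8 (48 h post-transfection) and were treated with 700 μM peptide for 1 h at 37 °C. Surface β6 and β8 were stained for 1 h at 4 °C with APC-conjugated mAbs outside the RGD-binding site. Nectin1 was stained with R1.302 plus APC secondary. Read-out was flow cytometry APC MFI of gated cells, ≥10 000 events; triplicates ± SD.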

Human alphaherpesvirus 1 [7] = test: Inhibition of HSV-1 soluble gH binding to alphavbeta6/alphavbeta8 integrin expressed in […] J cells at 700 uM incubated for 1 hr by flow cytometry assay; type: cell-based
Method in brief: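 J cells were transfected with nectin1 plus αvβ6 and αvβ8 and, 48 h later, exposed to 700 μM peptide for 1 h at 37 °C. They were then incubated for 1 h at 4 °C with 2 μM One-STrEP-tagged soluble gH in DMEM/5% FBS/30 mM HEPES. Soluble gB served as the control protein. Binding was detected with PE-Strep-Tactin (1 h, 4 °C) as flow cytometry MFI (≥10 000 events); triplicates ± SD.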

Integrin alpha-V/beta-6 = Integrin alpha-V/beta-6 (Homo sapiens, UniProt P06756+P18564); test: Inhibition of human recombinant integrin alphavbeta6 incubated for 1 hr by ELISA assay; type: protein-complex assay
Chain of Integrin alpha-V/beta-6 (P06756 31-889 limits assumed): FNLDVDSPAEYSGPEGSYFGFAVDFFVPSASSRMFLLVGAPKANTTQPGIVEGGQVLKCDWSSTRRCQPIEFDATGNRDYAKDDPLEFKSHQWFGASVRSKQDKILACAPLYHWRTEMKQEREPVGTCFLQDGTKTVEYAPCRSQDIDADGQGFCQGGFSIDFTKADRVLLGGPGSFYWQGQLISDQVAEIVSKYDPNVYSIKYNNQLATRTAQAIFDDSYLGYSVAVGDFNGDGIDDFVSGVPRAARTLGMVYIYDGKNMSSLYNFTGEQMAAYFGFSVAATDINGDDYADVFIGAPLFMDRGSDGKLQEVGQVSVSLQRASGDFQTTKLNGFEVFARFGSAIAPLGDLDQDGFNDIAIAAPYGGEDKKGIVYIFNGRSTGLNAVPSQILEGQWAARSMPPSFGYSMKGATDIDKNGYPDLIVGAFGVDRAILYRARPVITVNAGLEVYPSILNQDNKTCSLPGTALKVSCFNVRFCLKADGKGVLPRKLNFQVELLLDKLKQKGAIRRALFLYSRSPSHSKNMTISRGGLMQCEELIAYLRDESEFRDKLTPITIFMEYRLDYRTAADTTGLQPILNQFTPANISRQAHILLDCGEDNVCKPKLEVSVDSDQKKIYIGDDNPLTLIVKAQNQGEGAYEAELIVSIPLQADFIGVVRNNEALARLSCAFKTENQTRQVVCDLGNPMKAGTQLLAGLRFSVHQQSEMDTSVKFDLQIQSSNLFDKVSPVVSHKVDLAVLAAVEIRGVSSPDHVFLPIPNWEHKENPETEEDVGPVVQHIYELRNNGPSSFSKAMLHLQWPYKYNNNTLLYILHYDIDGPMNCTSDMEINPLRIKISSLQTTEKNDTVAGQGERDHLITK
Chain of Integrin alpha-V/beta-6 (P06756 891-1048 limits assumed): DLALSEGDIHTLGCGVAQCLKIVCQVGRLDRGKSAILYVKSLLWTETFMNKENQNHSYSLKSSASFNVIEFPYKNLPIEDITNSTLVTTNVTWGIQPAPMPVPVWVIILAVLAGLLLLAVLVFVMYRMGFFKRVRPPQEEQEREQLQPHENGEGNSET
Chain of Integrin alpha-V/beta-6 (P18564 22-788 limits assumed): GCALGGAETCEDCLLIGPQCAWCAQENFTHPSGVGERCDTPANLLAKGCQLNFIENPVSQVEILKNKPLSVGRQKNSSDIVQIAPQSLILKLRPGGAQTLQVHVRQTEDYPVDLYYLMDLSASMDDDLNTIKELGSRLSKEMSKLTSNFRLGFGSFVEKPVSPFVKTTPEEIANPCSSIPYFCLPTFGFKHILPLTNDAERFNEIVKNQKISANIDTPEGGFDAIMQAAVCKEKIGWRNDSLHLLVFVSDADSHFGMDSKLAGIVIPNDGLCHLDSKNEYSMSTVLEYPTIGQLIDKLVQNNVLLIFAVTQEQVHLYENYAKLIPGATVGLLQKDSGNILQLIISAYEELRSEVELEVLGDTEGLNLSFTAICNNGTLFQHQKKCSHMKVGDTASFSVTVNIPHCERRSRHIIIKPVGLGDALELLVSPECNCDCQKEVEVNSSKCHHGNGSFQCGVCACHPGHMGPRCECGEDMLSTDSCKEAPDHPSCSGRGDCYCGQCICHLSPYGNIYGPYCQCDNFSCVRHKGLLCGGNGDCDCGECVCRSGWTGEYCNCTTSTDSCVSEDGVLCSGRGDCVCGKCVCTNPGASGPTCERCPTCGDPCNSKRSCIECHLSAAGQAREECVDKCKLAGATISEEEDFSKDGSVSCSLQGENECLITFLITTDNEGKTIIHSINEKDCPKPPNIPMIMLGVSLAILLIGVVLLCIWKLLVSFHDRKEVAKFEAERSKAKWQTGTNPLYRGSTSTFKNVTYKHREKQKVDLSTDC

| Compound | Activity (Human alphaherpesvirus 1 [1]) | Activity (Human alphaherpesvirus 1 [4]) | IC50 (Integrin alpha-V/beta-6) [nM] | also measured |
| --- | --- | --- | --- | --- |
| CN1C(=O)[C@H](C2CCCCC2)NC(=O)[C@H](CC(=O)O)NC(=O)CNC(=O)[C@H](CCCNC(=N)N)NC(=O)CC[C@H]1C(N)=O | Dde | Active | – | Activity (Human alphaherpesvirus 1 [2]): 70%; Activity (Human alphaherpesvirus 1 [3]): Active; Activity (Human alphaherpesvirus 1 [5]): Active; Activity (Human alphaherpesvirus 1 [6]): Active; inhibition (Human alphaherpesvirus 1 [7]): Active |
| CN1C(=O)CNC(=O)[C@H](CCCNC(=N)N)NC(=O)CC[C@@H](C(N)=O)NC(=O)[C@H](C2CCCCC2)NC(=O)[C@@H]1CC(=O)O | – | – | > 5000 | – |
| N=C(N)NCCC[C@@H]1NC(=O)CC[C@@H](C(N)=O)NC(=O)[C@H](C2CCCCC2)NC(=O)[C@H](CC(=O)O)NC(=O)CNC1=O | Dde | Active | – | – |
| CC(C)C[C@H](NC(=O)[C@H](CO)NC(=O)[C@H](CC(=O)O)NC(=O)[C@H](CC(C)C)NC(=O)[C@H](CC(=O)O)NC(=O)[C@@H](NC(=O)[C@@H](N)CCCNC(=N)N)[C@@H](C)O)C(=O)N[C@@H](CCCNC(=N)N)C(=O)N[C@H](C(=O)O)[C@@H](C)O | – | – | 38 | – |
